Experiment [1] deals with Staphylococcus aureus. Nature of the experiment: Antimicrobial activity against methicillin-resistant Staphylococcus aureus 310 after 18 to 20 hrs by standard broth microdilution method. In kind it is functional. In a few lines: (§1)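 Broth microdilution: 5 μL overnight culture (1 × 10⁷ to 5 × 10⁷ CFU/ml) added to 0.1 mL broth containing drug at 0.03–128 μg/mL. Incubated 18–20 h at 37 °C. MIC = lowest concentration preventing visual turbidity. Strains from an in-house laboratory collection.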
Background: Broth dilution looks for growth in wells or tubes with falling amounts of substance.

In the next experiment the test system is Escherichia coli. Nature of the experiment: Antimicrobial activity against Escherichia coli imp 389 after 18 to 20 hrs by standard broth microdilution method. In kind it is functional. In a few lines:
(§2)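 Broth microdilution in polystyrene plates. Each well held 0.1 mL of broth medium with drug at 0.03–128 μg/mL and received 5 μL of overnight broth culture adjusted to 1 × 10⁷ to 5 × 10⁷ CFU/ml. Plates were incubated 18–20 h at 37 °C. MIC was the lowest concentration with no visible turbidity. Strains came from a laboratory collection.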

In another experiment the test system is Enterococcus faecium. Nature of the experiment: Antimicrobial activity against vancomycin-resistant Enterococcus faecium 379 after 18 to 20 hrs by standard broth microdilution method. The class given is functional. In a few lines:
as §1

Experiment [2] relates to Staphylococcus aureus. Nature of the experiment: Antimicrobial activity against Staphylococcus aureus 375 after 18 to 20 hrs by standard broth microdilution method. The class given is functional. In a few lines:
as §2

In the next experiment the test system is Bacillus subtilis. Nature of the experiment: Antimicrobial activity against Bacillus subtilis PY79 after 18 to 20 hrs by standard broth microdilution method. The class given is functional. In a few lines:
as §2

In experiment [3] the test system is Staphylococcus aureus. The experiment can be described thus: Antimicrobial activity against Staphylococcus aureus Smith infected in CD1 mouse after 7 days. The class given is functional. As to conditions: 168 h. The gist of the method:
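Female CD-1 mice (20 ± 2 g) infected intraperitoneally with bacteria in broth or ~5% mucin, inoculum lethal to 95–100% of untreated mice within 48 h. Single dose given 0.5 h post-infection. Seven-day survival from three or four tests (five dose levels, five mice per level) pooled; ED50 by probit analysis.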

Experiment [4] concerns Staphylococcus aureus. Nature of the experiment: Antimicrobial activity against Staphylococcus aureus Smith infected in CD1 mouse at 64 mg/kg after 7 days. The class given is functional, organism-based. Also noted: dose 64 mg/kg. The gist of the method:
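Female CD-1 mice weighing 20 ± 2 g were infected intraperitoneally with bacteria suspended in broth or in about 5% mucin, at an inoculum lethal to 95–100% of untreated mice within 48 h. A single drug dose was given 0.5 h after infection. Survival was scored at day 7, using five animals per dose level and three or four separate tests pooled.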

A word on the MIC: it is the smallest concentration in the dilution series that meets the test's criterion for growth inhibition. Lower therefore signals a more susceptible organism. The ED50 is the dose at which the effect has come halfway, by size or by number of responders.

Each structure is given as a SMILES string. Values after ≈ are worked out from the molar mass of the structure shown. Active and inactive are the calls of the source.

For the compound `CC(C)=CCC[C@@H](C)[C@H]1[C@H](O)C[C@@]2(C)[C@@H]3CC[C@H]4[C@](C)(C(=O)O)[C@@H](O)C[C@H](O)[C@@]45C[C@@]35CC[C@]12C`, the MIC in the experiment with Staphylococcus aureus [1] amounted to 64 µg/mL (≈ 131 µM); in the experiment on Escherichia coli it was 64 µg/mL (≈ 131 µM); against Enterococcus faecium it was 8 µg/mL (≈ 16.4 µM); against Staphylococcus aureus [2], 32 µg/mL (≈ 65.5 µM); with Bacillus subtilis it was 32 µg/mL (≈ 65.5 µM).

Take `CN[C@H](CC(C)C)C(=O)N[C@H]1C(=O)N[C@@H](CC(N)=O)C(=O)N[C@H]2C(=O)N[C@H]3C(=O)N[C@H](C(=O)N[C@H](C(=O)O)c4cc(O)cc(O)c4-c4cc3ccc4O)[C@H](O)c3ccc(c(Cl)c3)Oc3cc2cc(c3O[C@@H]2O[C@H](CO)[C@@H](O)[C@H](O)[C@H]2O[C@H]2C[C@](C)(N)[C@H](O)[C@H](C)O2)Oc2ccc(cc2Cl)[C@H]1O` [VANCOMYCIN]: in the experiment on Staphylococcus aureus [3], the 50% effect level (ED50) was put at a dose of 1 mg/kg.

`C=C(CC[C@@H](C)[C@H]1[C@@H](O)C[C@@]2(C)[C@@H]3[C@@H](O)C[C@H]4[C@](C)(C(=O)O)[C@@H](O)CC[C@@]45C[C@@]35CC[C@]12C)C(C)C`: in the experiment with Staphylococcus aureus [4], the ED50 result was “inactive”. For the same compound, the MIC against Staphylococcus aureus [1] was > 128 µg/mL; in the experiment with Escherichia coli, > 128 µg/mL; in the experiment with Enterococcus faecium, 8 µg/mL (≈ 15.9 µM); with Staphylococcus aureus [2] it was 16 µg/mL (≈ 31.8 µM); against Bacillus subtilis it was 16 µg/mL (≈ 31.8 µM).

As to `CC1(C)S[C@@H]2[C@H](NC(=O)Cc3ccccc3)C(=O)N2[C@H]1C(=O)O` [PENICILLIN G], the MIC in the experiment on Staphylococcus aureus [1] was found to be 128 µg/mL (≈ 383 µM); against Escherichia coli, 2 µg/mL (≈ 5.98 µM); in the experiment on Enterococcus faecium, 128 µg/mL (≈ 383 µM); with Staphylococcus aureus [2], 0.06 µg/mL (≈ 0.179 µM); in the experiment with Bacillus subtilis it was 8 µg/mL (≈ 23.9 µM).

In the case of `CC(C)=CCC[C@@H](C)[C@H]1C[C@H](O)[C@@]2(C)[C@@H]3CC[C@H]4[C@](C)(C(=O)O)[C@@H](O)C[C@H](O)[C@@]45C[C@@]35CC[C@]12C`, the MIC against Staphylococcus aureus [1] was 128 µg/mL (≈ 262 µM); against Escherichia coli it was > 128 µg/mL; with Enterococcus faecium, 32 µg/mL (≈ 65.5 µM); in the experiment on Staphylococcus aureus [2] it was 32 µg/mL (≈ 65.5 µM); in the experiment with Bacillus subtilis it was 64 µg/mL (≈ 131 µM).

Source of the values: ChEMBL document CHEMBL1150592, “New antimicrobial cycloartane triterpenes from Acalypha communis” (2002).
